Results on 13 compounds are retold here after ChEMBL document CHEMBL4825662 (J Med Chem, 2021).

≈ marks a conversion by molar mass, not a printed value.

For data set [1], the target named is Fusion glycoprotein F0 (Human respiratory syncytial virus A (strain A2), UniProt P03420). As to the kind of experiment: Inhibition of Respiratory syncytial virus fusion protein. The essentials:
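293T cells cotransfected with codon-optimized RSV A2 F plasmid and a GAL4-responsive luciferase reporter, mixed after 24 h with a second 293T population expressing GAL4-NF-κB transactivator. Threefold serial compound dilutions present during mixing; F-mediated fusion read as luciferase after 24 h. IC₅₀ averaged over at least two testing occasions.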

In data set [2] the test system is Human orthopneumovirus. Briefly: Antiviral activity against Respiratory syncytial virus A2 by Plaque reduction assay. The format is functional, organism-based. The essentials:
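Vero cells were infected with RSV A2 for 48 h with compound at 0.01 nM to 100 μM. Plaques were detected by immunostaining. Values are the average of at least two testing occasions.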
(In general: In a plaque reduction assay, fewer plaques than in the control indicate reduced infectivity or spread.)

Data set [3] has as its system Human orthopneumovirus. Briefly: Antiviral activity against Respiratory syncytial virus A2 infected in African green monkey Vero cells by Plaque reduction assay. The data set is classed as functional, organism-based.
A short description of data set [4]: Cytotoxicity against African green monkey Vero cells by MTT assay. The format is cell-based. The settings on record: chlorocebus sabaeus. The method, boiled down:
(§1)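 Viability was assessed by MTT after culture with compound at 0.01 nM to 100 μM, run in parallel with plaque reduction assays. Values are the average of at least two testing occasions.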
On the technique in general: Formazan colour is commonly taken as a measure of viable cells.

Data set [5] relates to Human orthopneumovirus. As to the kind of experiment: Antiviral activity against Respiratory syncytial virus A2 infected in human Hep2 cells by Plaque reduction assay. The format is functional, organism-based. The conditions noted are these: A2, HEp-2. The method, boiled down:
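Hep2 cells were infected with RSV strain A2 in the presence of compound. Plaques were detected by immunostaining after 48 h. Values are the average of at least two testing occasions.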

The nature of data set [6]: Cytotoxicity against human Hep2 cells. The data set is classed as cell-based. The conditions noted are these: HEp-2 cells. The method, boiled down:
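Hep2 cells were cultured in parallel with the plaque assays at compound concentrations of 0.01 nM to 100 μM. Viability was read by MTT, CellTox green or CellTiter-Glo.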

Data set [7] can be described thus: Intrinsic clearance in Sprague-Dawley rat liver microsomes preincubated followed by NADPH addition and measured up to 45 mins by LC-MS/MS analysis. The data set is classed as ADME, Microsome. (Liver microsomes are vesicles of endoplasmic reticulum, rich in cytochrome P450 enzymes.)
A short description of data set [8]: Intrinsic clearance in Beagle dog liver microsomes preincubated followed by NADPH addition and measured up to 45 mins by LC-MS/MS analysis. The data set is classed as ADME, Canis lupus familiaris, Microsome.
The nature of data set [9]: Intrinsic clearance in human liver microsomes preincubated followed by NADPH addition and measured up to 45 mins by LC-MS/MS analysis. The data set is classed as ADME, Microsome.
Data set [10] is described as follows: Thermodynamic solubility in PBS at 1 to 100 uM at pH 7.4 by HPLC-UV method. The format is physicochemical. The settings on record: dose 1-100 µM, read-out: Therm_solubility.
A short description of data set [11]: Apparent permeability across apical to basolateral side in MDCK-MDR1 cells at 10 uM measured at 60 mins by LC-MS/MS analysis. The data set is classed as ADME, cell-based, Canis lupus familiaris. The settings on record: dog, MDCK-MDR1.
Data set [12] in a line: Apparent permeability across basolateral side to apical side in MDCK-MDR1 cells at 10 uM measured at 60 mins by LC-MS/MS analysis. The data set is classed as ADME, cell-based, Canis lupus familiaris. The settings on record: dog.
Data set [13] can be described thus: Efflux ratio of apparent permeability in MDCK-MDR1 cells at 10 uM measured at 60 mins by LC-MS/MS analysis. The format is ADME, cell-based, Canis lupus familiaris. The conditions noted are these: dog, MDCK-MDR1.
The nature of data set [14]: Cytotoxicity against human HepG2 cells by MTT assay. The data set is classed as cell-based. The essentials: as §1
For data set [15], the system named is Human orthopneumovirus. Briefly: Antiviral activity against Respiratory syncytial virus A2 infected in human Huh7 cells by Plaque reduction assay. The format is functional, organism-based. The settings on record: A2, Huh-7. The essentials:
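Huh-7 cells were infected with RSV strain A2 in the presence of compound. Values are the average of at least two testing occasions.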

Data set [16] is described as follows: Half life in Sprague-Dawley rat liver microsomes preincubated followed by NADPH addition and measured up to 45 mins by LC-MS/MS analysis. The data set is classed as ADME, Microsome.
The nature of data set [17]: Half life in Beagle dog liver microsomes preincubated followed by NADPH addition and measured up to 45 mins by LC-MS/MS analysis.
Data set [18] is described as follows: Half life in human liver microsomes preincubated followed by NADPH addition and measured up to 45 mins by LC-MS/MS analysis. The format is ADME, Microsome.
A short description of data set [19]: Clearance in CD1 mouse at 1 mg/kg, iv measured after 0.083 to 24 hrs by UHPLC-TOF method. The format is ADME, organism-based. The settings on record: in vivo, time 0.083-24 hrs.
The nature of data set [20]: Volume of distribution at steady state in CD1 mouse at 1 mg/kg, iv measured after 0.083 to 24 hrs by UHPLC-TOF method. The format is ADME, organism-based. The settings on record: in vivo, time 0.083-24 hrs, read-out: Vdss. The essentials:
(§2)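 Male CD-1 mice, acclimatized and individually housed, dosed IV and PO as amorphous-solid suspension. Terminal cardiac-puncture blood into heparinized tubes on wet ice, centrifuged at 4 °C within 15 min; plasma snap-frozen at −20 °C. IV arm sampled 2 min–24 h, oral arm 5 min–24 h. Plasma analysed by UHPLC-quadrupole-TOF MS.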

A short description of data set [21]: Half life in CD1 mouse at 10 mg/kg, po measured after 0.083 to 24 hrs by UHPLC-TOF method. The settings on record: in vivo, time 0.083-24 hrs. The data set is classed as ADME, organism-based.
Data set [22] in a line: Tmax in CD1 mouse at 10 mg/kg, po measured after 0.083 to 24 hrs by UHPLC-TOF method. The data set is classed as ADME, organism-based. The settings on record: in vivo, time 0.083-24 hrs. The method, boiled down:
as §2

A short description of data set [23]: Cmax in CD1 mouse at 10 mg/kg, po measured after 0.083 to 24 hrs by UHPLC-TOF method. The data set is classed as ADME, organism-based. On the set-up: route oral, time 0.083-24 hrs, dose 10 mg/kg. The settings on record: in vivo.
Data set [24] can be described thus: Oral bioavailability in CD1 mouse at 10 mg/kg measured after 0.03 to 24 hrs by UHPLC-TOF method. The data set is classed as ADME, organism-based. The settings on record: in vivo, time 0.03-24 hrs. The essentials: as §2

Fusion glycoprotein F0, sequence (P03420 26-109 limits assumed): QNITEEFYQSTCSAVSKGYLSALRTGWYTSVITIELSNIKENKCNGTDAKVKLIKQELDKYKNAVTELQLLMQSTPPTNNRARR
Fusion glycoprotein F0, sequence (P03420 137-574 limits assumed): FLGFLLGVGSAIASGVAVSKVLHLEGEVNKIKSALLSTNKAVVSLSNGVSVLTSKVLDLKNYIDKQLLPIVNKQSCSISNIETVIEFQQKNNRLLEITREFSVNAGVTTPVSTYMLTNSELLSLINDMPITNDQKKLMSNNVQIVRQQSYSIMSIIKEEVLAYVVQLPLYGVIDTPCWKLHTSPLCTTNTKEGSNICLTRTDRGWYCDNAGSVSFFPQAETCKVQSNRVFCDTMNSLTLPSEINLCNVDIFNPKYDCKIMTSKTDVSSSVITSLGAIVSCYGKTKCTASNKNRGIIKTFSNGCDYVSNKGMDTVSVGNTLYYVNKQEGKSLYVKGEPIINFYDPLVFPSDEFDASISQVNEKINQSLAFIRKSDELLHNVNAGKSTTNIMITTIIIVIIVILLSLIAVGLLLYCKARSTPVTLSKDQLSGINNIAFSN

In general, IC50 refers to the midpoint of a concentration-inhibition curve. As usually defined, the EC50 is the concentration that produces a half-maximal response. On to `CC(C)CCn1c(CN2C(=O)C3(CCOCC3)c3ccccc32)nc2cc(CN)ccc21`, for which, in [1], half-maximal inhibition (IC50) was put at 0.69 nM. Also, in data set [2], the concentration for a half-maximal effect (EC50) turned out to be 3.4 nM.

For orientation: CC50 means the concentration that lowers cell viability or growth by half. In the case of `CC(C)CCn1c(CN2C(=O)C3(CC3)c3cccc(Cl)c32)nc2cc(CN)ccc21`, the EC50 in data set [3] was determined as 2380 nM. For the same compound, the midpoint of cytotoxicity in data set [4], the CC50, lay at 21700 nM.

Regarding `CC(C)CCn1c(CN2C(=O)C3(CCCC3)c3ccccc32)nc2cc(CN)ccc21`, it took 580 nM to reach a half-maximal effect in data set [3] (EC50). Also, the CC50 in data set [4] was 9940 nM.

For the compound `N=C(N)c1ccc2c(c1)nc(CN1C(=O)C3(CC3)c3ccc(F)cc31)n2CCCC(F)(F)F`, the EC50 in data set [5] is 0.5 nM. In data set [6], this compound yielded a CC50 above 20000 nM.

The compound `CC(C)CCn1c(CN2C(=O)C3(CC3)c3ccncc32)nc2cc(CN)ccc21` showed a half-inhibitory concentration (IC50) in [1] of 0.9 nM. In addition, in data set [2], a half-maximal response (EC50) required 2.1 nM.

As usually defined, the Papp A→B is how fast a substance crosses the layer from the apical side. As usually defined, the Papp B→A is the apparent permeability from the basolateral to the apical side of a cell layer. By efflux ratio is commonly meant a quotient of directional permeabilities that is used to spot active efflux. Turning to `CS(=O)(=O)CCCn1c(CN2C(=O)C3(CC3)c3ccc(F)cc32)nc2cc(CN)ccc21`, in data set [7], the Microsomal intrinsic clearance worked out at 3.63 µL/min. The compound further returned an intrinsic clearance in [8] of 5.34 µL/min. The “intrinsic clearance (CLint)” value in [9] amounted to 3.78 µL/min. Moreover, the solubility thermodynamic in data set [10] was 2600 µM (≈ 1180 µg/mL). The Papp A→B at 1 h, 10 µM in [11] turned out to be 0.24 ×10⁻⁶ cm/s. Moreover, the Papp B→A at 1 h, 10 µM in [12] amounted to 0.79 ×10⁻⁶ cm/s. For the same compound, in data set [13], the efflux ratio at 1 h, 10 µM was 3.26. The compound also showed a CC50 in data set [14] above 25000 nM. In data set [15], this compound gave an EC50 of 5.7 nM.

`O=C(O)c1ccc2c(c1)nc(CN1C(=O)C3(CC3)c3ccc(F)cc31)n2CCCC(F)(F)F` had an EC50 in data set [3] of 10200 nM. The CC50 in [14] was above 25000 nM.

Consider `NCc1ccc2c(c1)nc(CN1C(=O)C3(CC3)c3ccc(F)cc31)n2CCCCO`, for which, in data set [14], the 50% cytotoxic concentration (CC50) was above 25000 nM. A half-maximal effect in data set [15] (EC50) was put at 3.6 nM.

`CCNC(=N)c1ccc2c(c1)nc(CN1C(=O)C3(CC3)c3ccc(F)cc31)n2CCCC(F)(F)F` showed an EC50 in data set [3] of 454 nM. Further, the CC50 in [14] is above 25000 nM.

In [5], `N=C(N)NCc1ccc2c(c1)nc(CN1C(=O)C3(CC3)c3ccc(F)cc31)n2CCCC(F)(F)F` registered an EC50 of 21.1 nM. Further, the CC50 in data set [6] is above 20000 nM.

On to `CC(C)CCn1c(CN2C(=O)C3(CCC3)c3ccccc32)nc2cc(CN)ccc21`, for which the concentration for a half-maximal effect (EC50) in [3] was determined as 240 nM. In addition, the midpoint of cytotoxicity in [4], the CC50, lay at 13800 nM.

The half-life is how long it takes for the measured level to halve. A word on the clearance: it is a measure of how efficiently the substance is removed, as volume per time. The term Tmax denotes the time from dosing to the highest level. As a reminder, the Cmax is the highest concentration seen after dosing. For orientation: bioavailability means dose-corrected exposure relative to a reference, in per cent. On to `NCc1ccc2c(c1)nc(CN1C(=O)C3(CC3)c3ccc(F)cc31)n2C1CCC(O)CC1` (centres undefined), for which, in data set [7], the Microsomal intrinsic clearance turned out to be 9.4 µL/min. This compound returned an intrinsic clearance in data set [8] of 5.02 µL/min. In data set [9], the “intrinsic clearance (CLint)” value is 4.6 µL/min. The half-life in [16] was 2.45 h; in data set [17] it was 4.6 h; in [18], 5 h; in data set [21], 0.9 h. This compound yielded a clearance in [19] of 82.7 mL/min/kg. The Vd in [20] came to 3.8 L/kg. The solubility thermodynamic in data set [10] was 313 µM (≈ 136 µg/mL). In addition, the apical-to-basolateral permeability (Papp A→B) at 1 h, 10 µM in [11] came out at 0.1 ×10⁻⁶ cm/s. In [12], the apparent permeability from basolateral to apical (Papp B→A) at 1 h, 10 µM amounted to 2.8 ×10⁻⁶ cm/s. Moreover, the efflux ratio at 1 h, 10 µM in data set [13] worked out at 21. This compound also gave a CC50 in [14] above 25000 nM. Moreover, in data set [22], the Tmax is 6 min. The compound also displayed a Cmax in data set [23] of 47.8 ng/mL. The bioavailability in data set [24] amounted to 4.4%. The midpoint of the response in data set [15], the EC50, lay at 1.6 nM.

In data set [1], `CC(=O)N1CC2(C1)C(=O)N(Cc1nc3cc(CN)ccc3n1CCC(C)C)c1ccccc12` registered an IC50 of 1.1 nM. In [2], this compound displayed a concentration giving a half-maximal response (EC50) of 2.2 nM.
